Source: ChEMBL document CHEMBL5653606 (J Pharmacol Exp Ther, 2011)
The source made the active and inactive calls.

Experiments:
Rattus norvegicus [1] = test: Antihyperalgesic activity in MIA induced Sprague-Dawley rat assessed as effect on pain behaviour in contralateral knee joint at 0.3 to 3 mg/kg, po administered once daily for 3 consecutive days; type: functional, organism-based; details: dose 0.3-3 mg/kg, time 3.0 day
How it was run: (§1)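 Male Sprague-Dawley rats (220–270 g), isoflurane-anesthetized, given 2 mg MIA in 0.9% saline (50 μl) intra-articular into the knee. From day 14, oral dosing at 10 ml/kg once daily for 3 days in 4% 2-hydroxypropyl-β-cyclodextrin/1% ethanol in 0.01 M HCl. Celecoxib 30 mg/kg in 0.5% methylcellulose twice daily. Joint compression threshold by digital Randall-Selitto at 2 and 4 h postdose on days 1 and 3; n = 10/group.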

Rattus norvegicus [2] = test: Antihyperalgesic activity in MIA induced Sprague-Dawley rat assessed as increased joint compression thresholds at 30 mg/kg, po administered twice daily for 3 consecutive days measured after 2 to 4 hrs; type: functional, organism-based; details: time 3.0 day; how it was run: as §1
[3] = target: T1, Fatty-acid amide hydrolase 1 (Rattus norvegicus) (UniProt P97612); details: Sprague-Dawley, dose 10.0 mg/kg, route po
T1 sequence (whole entry): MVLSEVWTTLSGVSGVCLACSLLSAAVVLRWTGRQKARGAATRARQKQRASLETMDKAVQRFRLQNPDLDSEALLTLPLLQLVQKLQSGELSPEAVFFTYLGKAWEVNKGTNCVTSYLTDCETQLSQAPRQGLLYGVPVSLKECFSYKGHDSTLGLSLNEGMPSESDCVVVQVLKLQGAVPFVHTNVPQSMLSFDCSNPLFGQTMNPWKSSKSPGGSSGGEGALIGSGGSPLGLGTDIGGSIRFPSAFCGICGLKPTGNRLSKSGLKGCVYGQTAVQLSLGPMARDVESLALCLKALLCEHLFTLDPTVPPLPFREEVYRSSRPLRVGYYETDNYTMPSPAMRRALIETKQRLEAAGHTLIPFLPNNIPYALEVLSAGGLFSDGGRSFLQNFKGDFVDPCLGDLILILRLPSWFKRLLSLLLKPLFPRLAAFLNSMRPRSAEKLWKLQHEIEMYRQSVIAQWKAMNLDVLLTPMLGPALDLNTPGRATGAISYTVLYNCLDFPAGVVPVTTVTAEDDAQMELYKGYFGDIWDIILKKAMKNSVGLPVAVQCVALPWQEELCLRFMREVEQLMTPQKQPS

[4] = target: T1, Fatty-acid amide hydrolase 1 (Rattus norvegicus); details: Sprague-Dawley, dose 10.0 mg/kg, route po; remark: listed apart in the source
[5] = target: T1, Fatty-acid amide hydrolase 1 (Rattus norvegicus); details: Sprague-Dawley, dose 10.0 mg/kg, route po; remark: listed apart in the source
[6] = target: T1, Fatty-acid amide hydrolase 1 (Rattus norvegicus); details: Sprague-Dawley, dose 10.0 mg/kg, route po; remark: listed apart in the source
[7] = target: T1, Fatty-acid amide hydrolase 1 (Rattus norvegicus); details: Sprague-Dawley, dose 10.0 mg/kg, route po; remark: listed apart in the source
[8] = target: T1, Fatty-acid amide hydrolase 1 (Rattus norvegicus); details: Sprague-Dawley, dose 10.0 mg/kg, route po; remark: listed apart in the source
[9] = target: T1, Fatty-acid amide hydrolase 1 (Rattus norvegicus); details: Sprague-Dawley, dose 10.0 mg/kg, route po; remark: listed apart in the source
Rattus norvegicus [10] = test: Antihyperalgesic activity in CFA induced Sprague-Dawley rat assessed as partial reduction of mechanical allodynia at 3 mg/kg, ip by von frey test; type: functional, organism-based
How it was run: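 CFA (150 μl, 1 mg/ml in mineral oil) injected into the plantar hind paw of male Sprague-Dawley rats (200–250 g). On day 5, the CB1 or CB2 antagonist was given at 3 mg/kg i.p. 10 min before testing, alongside a 3 mg/kg p.o. dose of the FAAH inhibitor. Mechanical paw withdrawal thresholds were measured with Von Frey hairs; n = 8 rats/group.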

[11] = target: T1, Fatty-acid amide hydrolase 1 (Rattus norvegicus); test: Inhibition of rat FAAH assessed as kinact/Ki ratio in presence of glutamate dehydrogenase by 384-well format microplate reader assay
How it was run: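 Purified recombinant FAAH (>95% pure), human or rat. Glutamate dehydrogenase-coupled assay in 384-well format, 50 μl final volume. NAD⁺ formed from ammonia released by oleamide hydrolysis, followed at 340 nm.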

[12] = target: T2, Fatty-acid amide hydrolase 1 (Homo sapiens) (UniProt O00519); test: Inhibition of FAAH in human brain at 100 uM in presence of FP-rhodamine by competitive activity-based protein profiling method; type: tissue-based
T2 sequence (whole entry): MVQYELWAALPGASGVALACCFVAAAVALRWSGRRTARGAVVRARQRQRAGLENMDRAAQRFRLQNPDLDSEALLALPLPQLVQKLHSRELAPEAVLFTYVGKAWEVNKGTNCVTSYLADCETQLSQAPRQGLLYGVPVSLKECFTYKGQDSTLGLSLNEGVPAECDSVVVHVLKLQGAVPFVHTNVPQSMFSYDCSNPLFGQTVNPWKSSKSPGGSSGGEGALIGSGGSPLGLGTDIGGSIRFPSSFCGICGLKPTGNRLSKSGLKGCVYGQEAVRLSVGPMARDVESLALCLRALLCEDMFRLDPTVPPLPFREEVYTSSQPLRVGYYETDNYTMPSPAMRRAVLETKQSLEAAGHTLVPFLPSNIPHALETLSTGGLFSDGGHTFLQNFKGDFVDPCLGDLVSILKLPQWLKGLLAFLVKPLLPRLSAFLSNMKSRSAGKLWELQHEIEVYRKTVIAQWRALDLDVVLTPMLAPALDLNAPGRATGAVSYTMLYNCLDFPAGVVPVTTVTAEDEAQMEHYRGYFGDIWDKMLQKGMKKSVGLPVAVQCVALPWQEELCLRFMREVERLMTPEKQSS
How it was run: (§2)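 Competitive ABPP on human and mouse brain, liver and heart proteomes (membrane and soluble fractions), exposed to compound at 10 or 100 μM or to DMSO. Serine hydrolases were then labeled with FP-rhodamine. Gels were read by fluorescence scanning, and loss of band labeling (FAAH or other hydrolases by kDa) was judged.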

[13] = target: T2, Fatty-acid amide hydrolase 1 (Homo sapiens); test: Inhibition of FAAH in human brain at 10 uM in presence of FP-rhodamine by competitive activity-based protein profiling method; type: tissue-based; how it was run: as §2
[14] = target: T3, Fatty-acid amide hydrolase 1 (Mus musculus) (UniProt O08914); test: Inhibition of FAAH in mouse brain at 100 uM in presence of FP-rhodamine by competitive activity-based protein profiling method; type: tissue-based; how it was run: as §2
T3 sequence (whole entry): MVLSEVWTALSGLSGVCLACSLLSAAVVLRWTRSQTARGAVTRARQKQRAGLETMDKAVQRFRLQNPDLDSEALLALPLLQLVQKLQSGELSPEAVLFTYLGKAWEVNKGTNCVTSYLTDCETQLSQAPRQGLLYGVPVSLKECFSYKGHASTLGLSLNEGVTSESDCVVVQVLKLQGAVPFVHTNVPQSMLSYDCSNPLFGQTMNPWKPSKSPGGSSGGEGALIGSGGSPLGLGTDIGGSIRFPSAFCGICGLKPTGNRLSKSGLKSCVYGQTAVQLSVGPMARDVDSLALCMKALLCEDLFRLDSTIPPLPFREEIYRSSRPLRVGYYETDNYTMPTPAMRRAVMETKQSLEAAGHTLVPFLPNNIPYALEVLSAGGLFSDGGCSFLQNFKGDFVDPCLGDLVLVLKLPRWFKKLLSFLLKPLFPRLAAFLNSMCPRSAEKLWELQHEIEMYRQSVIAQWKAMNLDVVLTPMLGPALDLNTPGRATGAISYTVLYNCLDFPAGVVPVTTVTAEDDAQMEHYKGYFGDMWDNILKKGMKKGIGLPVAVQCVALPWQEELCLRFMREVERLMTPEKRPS

[15] = target: T3, Fatty-acid amide hydrolase 1 (Mus musculus); test: Inhibition of FAAH in mouse brain at 10 uM in presence of FP-rhodamine by competitive activity-based protein profiling method; type: tissue-based; how it was run: as §2
[16] = target: T2, Fatty-acid amide hydrolase 1 (Homo sapiens); test: Inhibition of human FAAH assessed as kinact/Ki ratio in presence of glutamate dehydrogenase by 384-well format microplate reader assay
How it was run: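 Glutamate dehydrogenase-coupled assay in 384-well format, 50 μl final volume. NAD⁺ formed from ammonia released by oleamide hydrolysis, followed at 340 nm.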

Mus musculus [17] = test: Antinociceptive activity in C57BL6/J mouse assessed as increase in catalepsy at 10 mg/kg, ip administered for 30 mins; type: functional, organism-based
How it was run: (§3)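 Tetrad test in male C57BL6/J mice (7 weeks old; n = 8/group). Dosed i.p. at 10 ml/kg in 18:1:1 saline/Emulphor/ethanol, with a vehicle control group. Locomotive activity, thermal nociception (tail-immersion latency), catalepsy (60 s) and body temperature were assessed 30 min postdosing.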

Mus musculus [18] = test: Antinociceptive activity in C57BL6/J mouse assessed as reduction in locomotive activity at 10 mg/kg, ip administered for 30 mins; type: functional, organism-based; how it was run: as §3
Mus musculus [19] = test: Antinociceptive activity in C57BL6/J mouse assessed as increase in tail-immersion latency at 10 mg/kg, ip administered for 30 mins; type: functional, organism-based; how it was run: as §3
Mus musculus [20] = test: Antinociceptive activity in C57BL6/J mouse assessed as increase in body temperature at 10 mg/kg, ip administered for 30 mins; type: functional, organism-based; how it was run: as §3
Mus musculus [21] = test: In vivo inhibition of rhodamine-azide tagged FAAH expressed in mouse liver at 10 mg/kg, ip administered for 2 hrs by CC-ABPP method based in-gel fluorescence scanning analysis; type: functional, organism-based
How it was run: (§4)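 Alkyne analog given at 10 mg/kg i.p. to FAAH(+/+) or FAAH(−/−) mice. Animals killed at 2 h. Brain or liver proteomes click-reacted with rhodamine-azide tag, then analyzed by in-gel fluorescence scanning.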

Mus musculus [22] = test: In vivo inhibition of rhodamine-azide tagged FAAH in FAAH knockout mouse liver at 10 mg/kg, ip administered for 2 hrs by CC-ABPP method based in-gel fluorescence scanning analysis; type: functional, organism-based; how it was run: as §4
Mus musculus [23] = test: In vivo inhibition of rhodamine-azide tagged FAAH expressed in mouse brain at 10 mg/kg, ip administered for 2 hrs by CC-ABPP method based in-gel fluorescence scanning analysis; type: functional, organism-based; how it was run: as §4
[24] = target: T2, Fatty-acid amide hydrolase 1 (Homo sapiens); test: Inhibition of FAAH (unknown origin) assessed as kinact/Ki ratio in presence of glutamate dehydrogenase by 384-well format microplate reader assay

Compound: Cc1ccc(-c2cc(C(F)(F)F)nn2-c2ccc(S(N)(=O)=O)cc2)cc1
- Activity (Rattus norvegicus [1]): inactive
- Activity (Rattus norvegicus [2]): Active

Compound: COc1ccc2cc([C@H](C)C(=O)O)ccc2c1
- inhibition [3]: inactive
- inhibition [4]: inactive
- inhibition [5]: inactive
- inhibition [6]: inactive
- inhibition [7]: inactive
- inhibition [8]: inactive
- inhibition [9]: inactive

Compound: Cc1c(C(=O)NN2CCCCC2)nn(-c2ccc(Cl)cc2Cl)c1-c1ccc(Cl)cc1
- Activity (Rattus norvegicus [10]): inactive

Compound: O=C(Nc1ccccc1)N1CCC(Cc2cnc3ccccc3c2)CC1
- Ratio [11]: 104 M⁻¹ s⁻¹

Compound: Cc1ccc(Cn2nc(C(=O)N[C@@H]3C(C)(C)[C@@H]4CC[C@@]3(C)C4)cc2-c2ccc(Cl)c(C)c2)cc1
- Activity (Rattus norvegicus [10]): inactive

Compound: NC(=O)c1cccc(-c2cccc(OC(=O)NC3CCCCC3)c2)c1
- inhibition [12]: Active
- inhibition [13]: Active
- inhibition [14]: Active
- inhibition [15]: Active
- Ratio [16]: 1590 M⁻¹ s⁻¹

Compound: Cc1c(C(=O)c2cccc3ccccc23)c2cccc3c2n1[C@H](CN1CCOCC1)CO3
- Activity (Mus musculus [17]): Toxic
- Activity (Mus musculus [18]): Toxic
- Activity (Mus musculus [19]): Toxic
- Activity (Mus musculus [20]): Toxic

Compound: C#CCCCCCCCCCNC(=O)Oc1cccc(-c2cccc(C(N)=O)c2)c1
- inhibition (Mus musculus [21]): Active
- inhibition (Mus musculus [22]): Active
- inhibition (Mus musculus [23]): Active

Compound: C#CCCCOc1ccc(Oc2cccc(C=C3CCN(C(=O)Nc4cccnn4)CC3)c2)nc1
- inhibition (Mus musculus [21]): Active
- Ratio [24]: 11900 M⁻¹ s⁻¹
- inhibition (Mus musculus [23]): Active
